Data reported in publication PMC3947851 (Bioorganic & medicinal chemistry, 2012).
≈ marks a conversion by molar mass, not a printed value. Structures can show the parent of a compound that is named as a salt.

Legend:
SaFtsZ [1] = molecular target: T1, SaFtsZ (Staphylococcus aureus, UniProt P0A031); experiment: FtsZ polymerization assay; type: biochemical; settings: for Impact on SaFtsZ polymerization (A340) / Stability of compound-induced SaFtsZ polymers to added GDP: compound 40 μg/mL, 1 mM GTP; for Impact on SaFtsZ polymerization (A340): 10 μM SaFtsZ, 25 °C; for Stability of compound-induced SaFtsZ polymers to added GDP: 1 mM GDP added
T1 sequence (P0A031 1-390): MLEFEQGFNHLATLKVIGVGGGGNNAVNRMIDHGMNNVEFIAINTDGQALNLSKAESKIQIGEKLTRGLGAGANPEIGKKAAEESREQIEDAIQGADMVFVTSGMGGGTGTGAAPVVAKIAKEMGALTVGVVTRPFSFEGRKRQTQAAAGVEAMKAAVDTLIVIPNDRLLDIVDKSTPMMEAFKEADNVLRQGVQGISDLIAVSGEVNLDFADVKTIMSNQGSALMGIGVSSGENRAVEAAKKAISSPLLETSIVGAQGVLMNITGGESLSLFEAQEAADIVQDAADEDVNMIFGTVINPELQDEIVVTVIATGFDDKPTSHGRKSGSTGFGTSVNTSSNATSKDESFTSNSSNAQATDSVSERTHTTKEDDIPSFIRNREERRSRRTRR

[2] = MTT cytotoxicity assay, HEK293; type: cell-based, human; settings: human, HEK293 cells
Procedure, shortened: (§1)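 MTT tetrazolium assay in 96-well plates. Cells were grown […] at 37 °C in 5% CO2 and passaged in DMEM. Each well was seeded with 1500 cells, and triplicate wells were exposed continuously to varying concentrations of test compound for four days. MTT was read at the end of day 4, and IC50 was determined.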

[3] = MTT cytotoxicity assay, MDCK; type: cell-based, canine; settings: dog, MDCK cells
Procedure, shortened: as §1

HEK293 cells = experiment: MTT cytotoxicity assay, HEK293; type: cell-based, human; settings: 10 μM, MTT
Procedure, shortened: as §1

[4] = molecular target: microtubule-associated protein (MAP)-rich porcine β-tubulin (Sus scrofa, UniProt P02554); experiment: Tubulin polymerization assay; type: biochemical; settings: tubulin 2 mg/mL
microtubule-associated protein (MAP)-rich porcine β-tubulin, sequence (P02554 whole entry): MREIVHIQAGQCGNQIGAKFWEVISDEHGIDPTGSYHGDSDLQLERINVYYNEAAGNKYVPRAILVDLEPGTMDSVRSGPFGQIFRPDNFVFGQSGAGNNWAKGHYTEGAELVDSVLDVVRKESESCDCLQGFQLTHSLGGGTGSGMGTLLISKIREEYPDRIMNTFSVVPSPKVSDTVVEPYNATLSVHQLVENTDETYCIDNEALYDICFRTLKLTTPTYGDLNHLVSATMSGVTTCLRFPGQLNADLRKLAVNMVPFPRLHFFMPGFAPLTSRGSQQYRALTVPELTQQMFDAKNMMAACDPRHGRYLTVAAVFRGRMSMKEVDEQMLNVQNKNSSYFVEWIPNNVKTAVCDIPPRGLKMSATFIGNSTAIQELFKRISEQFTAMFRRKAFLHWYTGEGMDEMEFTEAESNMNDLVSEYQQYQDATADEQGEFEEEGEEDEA
microtubule-associated protein (MAP)-rich porcine β-tubulin, sequence (P02550 whole entry partner): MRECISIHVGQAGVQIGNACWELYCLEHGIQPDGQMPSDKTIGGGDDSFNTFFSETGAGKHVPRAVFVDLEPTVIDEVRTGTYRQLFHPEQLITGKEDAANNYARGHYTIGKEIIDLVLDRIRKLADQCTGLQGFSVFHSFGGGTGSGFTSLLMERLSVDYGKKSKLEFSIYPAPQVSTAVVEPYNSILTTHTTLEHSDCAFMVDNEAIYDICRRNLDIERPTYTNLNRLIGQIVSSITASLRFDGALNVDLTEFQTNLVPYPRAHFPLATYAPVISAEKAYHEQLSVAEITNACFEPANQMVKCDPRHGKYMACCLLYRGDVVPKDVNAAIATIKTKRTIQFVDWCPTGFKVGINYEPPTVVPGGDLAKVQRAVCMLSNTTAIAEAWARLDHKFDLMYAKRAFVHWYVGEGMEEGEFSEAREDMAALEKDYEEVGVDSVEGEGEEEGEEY
Procedure, shortened: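 MAP-rich porcine tubulin (70% tubulin, 30% MAPs) at 2 mg/mL with 1 mM GTP in 80 mM PIPES NaOH (pH 7.0), 2 mM MgCl2, 1 mM EGTA. Test compound 40 μg/mL, paclitaxel 25 μg/mL or nocodazole 10 μg/mL as comparators, or DMSO vehicle. Turbidity (A340) read continuously at 37 °C over 60 min.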

S. aureus 8325-4 (MSSA) = experiment: MIC assay, CLSI broth microdilution, MSSA; type: cell-based; settings: Staphylococcus aureus, 24 h, read-out: MIC S. aureus 8325-4 (MSSA), lowest concentration at which growth is ≥90% inhibited, CAMH broth, 37 °C
SaFtsZ [5] = molecular target: T1, SaFtsZ; experiment: FtsZ GTPase assay; type: biochemical; settings: for Concentration dependence of the impact on SaFtsZ GTPase activity: 10 μM SaFtsZ, Fig. 4

Compound: COc1cc2cc(-c3cccc(-c4ccc(C(C)(C)C)cc4)c3)nc(C)c2cc1OC [Compound 7a, 3-(4′-(t-Butyl)-[1,1′-biphenyl]-3-yl)-6,7-dimethoxy-1-methylisoquinoline]
- Impact on SaFtsZ polymerization (A340) (SaFtsZ [1]): did not significantly impact SaFtsZ polymerization

Compound: COc1cc2cc(-c3cccc(-c4ccccc4)c3)nc(N=C(N)N)c2cc1OC [Compound 10a, 2-(3-([1,1′-biphenyl]-3-yl)-6,7-dimethoxyisoquinolin-1-yl)guanidine]
- IC50 at 4 days [2]: 2.2 to 3.5 µM
- IC50 at 4 days [3]: 2.2 to 3.5 µM

Compound: COc1cc2cc(-c3cccc(-c4ccccc4)c3)nc(CN=C(N)N)c2cc1OC [Compound 13a, 2-((3-([1,1′-biphenyl]-3-yl)-6,7-dimethoxyisoquinolin-1-yl)methyl)guanidine trifluo roacetate]
- Human cell toxicity at the highest concentration tested (HEK293 cells): no significant human cell toxicity

Compound: COc1cc2cc(-c3cccc(C(C)(C)C)c3)nc(C)c2cc1OC [Compound 4a, 3-(3-(t-Butyl)phenyl)-6,7-dimethoxy-1-methylisoquino line]
- Impact on SaFtsZ polymerization (A340) (SaFtsZ [1]): did not significantly impact SaFtsZ polymerization

Compound: COC(=O)Nc1nc2cc(C(=O)c3cccs3)ccc2[nH]1 [nocodazole, reference compound]
- Impact on polymerization of porcine β-tubulin (A340) ([4]; 10 μg/mL, positive control): produce their expected impacts on tubulin polymerization dynamics

Compound: COc1cc2cc(-c3cccc(C(C)(C)C)c3)nc(CN=C(N)N)c2cc1OC [Compound 19a, 2-((3-(3-(t-Butyl)phenyl)-6,7-dimethoxyisoquinolin-1-yl)methyl)guanidine]
- Impact on polymerization of porcine β-tubulin (A340) ([4]; compound 40 μg/mL, 37 °C): neither 7b nor 19a exert a significant impact
- Impact on SaFtsZ polymerization (A340) (SaFtsZ [1]): stimulate SaFtsZ polymerization

Compound: COc1ccc2cc3[n+](cc2c1OC)CCc1cc2c(cc1-3)OCO2 [Berberine, berberine, reference compound]
- Impact on SaFtsZ polymerization (A340) (SaFtsZ [1]): did not significantly impact SaFtsZ polymerization

Compound: COc1cc2cc(-c3cccc(-c4ccc(C(C)(C)C)cc4)c3)nc(CN=C(N)N)c2cc1OC [Compound 21a, 2-((3-(4′-(t-Butyl)-[1,1′-biphenyl]-3-yl)-6,7-dimethoxyisoquinolin-1-yl)methyl)guanidine trifluoroacetate]
- MIC (S. aureus 8325-4 (MSSA)): 2 to 4 µg/mL

Compound: CC(=O)O[C@H]1C(=O)[C@@]2(C)[C@H]([C@H](OC(=O)c3ccccc3)[C@]3(O)C[C@H](OC(=O)[C@H](O)[C@@H](NC(=O)c4ccccc4)c4ccccc4)C(C)=C1C3(C)C)[C@]1(OC(C)=O)CO[C@@H]1C[C@@H]2O [paclitaxel, reference compound]
- Impact on polymerization of porcine β-tubulin (A340) ([4]; 25 μg/mL, positive control): produce their expected impacts on tubulin polymerization dynamics

Compound: COc1cc2cc(-c3cccc(-c4ccccc4)c3)nc(CCN=C(N)N)c2cc1OC [Compound 15a, 2-(2-(3-([1,1′-Biphenyl]-3-yl)-6,7-dimethoxyisoquinolin-1-yl)ethyl)guanidine]
- Human cell toxicity at the highest concentration tested (HEK293 cells): no significant human cell toxicity
- Concentration dependence of the impact on SaFtsZ GTPase activity (SaFtsZ [5]): stimulate GTPase activity at lower concentrations, followed by inhibition at higher concentrations
- Impact on SaFtsZ polymerization (A340) (SaFtsZ [1]): stimulate SaFtsZ polymerization

Compound: COc1cc2cc(-c3cccc(C(C)(C)C)c3)nc(CCN=C(N)N)c2cc1OC [Compound 20a, 2-(2-(3-(3-(t-Butyl)phenyl)-6,7-dimethoxyisoquinolin-1-yl)ethyl)guanidine]
- MIC (S. aureus 8325-4 (MSSA)): 2 to 4 µg/mL (≈ 4.92 to 9.84 µM)
- Concentration dependence of the enhancement of SaFtsZ polymerization (SaFtsZ [1]; 20, 30 and 40 μg/mL): enhances SaFtsZ polymerization increases with increasing compound concentration
- Impact on SaFtsZ polymerization (A340) (SaFtsZ [1]): stimulate SaFtsZ polymerization
- Stability of compound-induced SaFtsZ polymers to added GDP (SaFtsZ [1]): stable to the depolymerizing effects of GDP

Compound: CN[C@H](CC(C)C)C(=O)N[C@H]1C(=O)N[C@@H](CC(N)=O)C(=O)N[C@H]2C(=O)N[C@H]3C(=O)N[C@H](C(=O)N[C@H](C(=O)O)c4cc(O)cc(O)c4-c4cc3ccc4O)[C@H](O)c3ccc(c(Cl)c3)Oc3cc2cc(c3O[C@@H]2O[C@H](CO)[C@@H](O)[C@H](O)[C@H]2O[C@H]2C[C@](C)(N)[C@H](O)[C@H](C)O2)Oc2ccc(cc2Cl)[C@H]1O [Vancomycin, reference compound]
- Percent GTPase activity (SaFtsZ [5]; 40 μg/mL, percentage of activity with vehicle (DMSO) alone, mean of two ± SD): no significant impact
- Impact on SaFtsZ polymerization (A340) (SaFtsZ [1]): no impact on the polymerization of SaFtsZ

Compound: COc1cc2cc(-c3cccc(-c4ccc(-c5ccccc5)cc4)c3)[n+](C)c(C)c2cc1OC.[I-] [Compound 5b, 3-([1,1′:4′,1″-Terphenyl]-3-yl)-6,7-dimethoxy-1,2-dimethy lisoquinolin-2-ium iodide]
- Impact on SaFtsZ polymerization (A340) (SaFtsZ [1]): stimulate SaFtsZ polymerization

Compound: NC(=O)c1c(F)ccc(OCc2nc3cc(Cl)cnc3s2)c1F [PC190723, reference compound]
- Impact on SaFtsZ polymerization (A340) (SaFtsZ [1]): stimulate SaFtsZ polymerization

Compound: COc1cc2cc(-c3cccc(-c4ccc(C(C)(C)C)cc4)c3)[n+](C)c(C)c2cc1OC.[I-] [Compound 7b, 3-(4′-(t-Butyl)-[1,1′-biphenyl]-3-yl)-6,7-dimethoxy-1,2-dimethylisoquinolin-2-ium iodide]
- Impact on polymerization of porcine β-tubulin (A340) ([4]; compound 40 μg/mL, 37 °C): neither 7b nor 19a exert a significant impact
- Impact on SaFtsZ polymerization (A340) (SaFtsZ [1]): stimulate SaFtsZ polymerization
- Stability of compound-induced SaFtsZ polymers to added GDP (SaFtsZ [1]): stable to the depolymerizing effects of GDP

Compound: COc1cc2cc(-c3cccc(C(C)(C)C)c3)nc(CCN)c2cc1OC [Compound 17a, 2-(3-(3-(t-Butyl)phenyl)-6,7-dimethoxyisoquinolin-1-yl)ethanamine]
- IC50 at 4 days [2]: 2.2 to 3.5 µM
- IC50 at 4 days [3]: 2.2 to 3.5 µM
- Impact on SaFtsZ polymerization (A340) (SaFtsZ [1]): stimulate SaFtsZ polymerization
- Stability of compound-induced SaFtsZ polymers to added GDP (SaFtsZ [1]): stable to the depolymerizing effects of GDP

Compound: COc1cc2cc(-c3cccc(C(C)(C)C)c3)nc(C/N=C(/C)N)c2cc1OC [Compound 18a, N′-((3-(3-(t-butyl)phenyl)-6,7-dimethoxyisoquinolin-1-yl)methyl)acetimidamide]
- Concentration dependence of the impact on SaFtsZ GTPase activity (SaFtsZ [5]): stimulate GTPase activity at lower concentrations, followed by inhibition at higher concentrations
- Impact on SaFtsZ polymerization (A340) (SaFtsZ [1]): stimulate SaFtsZ polymerization

Compound: COc1cc2cc(-c3cccc(C(C)(C)C)c3)nc(CN)c2cc1OC [Compound 16a, (3-(3-(t-Butyl)phenyl)-6,7-dimethoxyisoquinolin-1-yl)methanamine]
- Human cell toxicity at the highest concentration tested (HEK293 cells): no significant human cell toxicity
